Experimental data: the RNAGym collection of RNA variant scans (doi:10.1126/science.aae0568)
This sample holds only a part of the variants without activity.

B1: tRNA (parent)
chain: GUUCCGUUGGCGUAAUGGUAACGCGUCUCCCUCCUAAGGAGAAGACUGCGGGUUCGAGUCCCGUACGGAACG

Variants of: B1
Test: yeast fitness relative to wild type (ratio to wild type); higher = fitter; tRNA-Arg(CCU), competitive growth, 37 C, YPD
Outline: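 The tRNA-Arg(CCU) gene variants were made by chemical synthesis with a 3% per-site mutation rate at 69 sites and inserted at the native genomic locus of Saccharomyces cerevisiae. After pooling, the strains were competed in YPD at 37°C for 24 hours in six parallel replicates. Gene amplicons from the start population and each end population were read by 100-nucleotide paired-end sequencing, and Darwinian fitness relative to wild type was taken from genotype frequency changes. Genotypes needed ≥ 100 starting reads, and estimates < 0.5 were set to 0.5.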

Variant	yeast fitness
GUUCCGUGGGGGUAAUGGUAACGCGUCUCCCACCUAAGGAGAAGACUGCGGGUUCGAGUCCCGUACGGAACG	0.642
GUUCCGUUGGCGUAAUGGUAACGCGUCUCGCUCCUAAGGAGAUGACUCCGGGUUCGAGUCCCGGACGGAACG	≤ 0.5
GUUCCGUUGGCGUAAUGGUAACGCGUCUCCCGCCUAAGCAGAAGACUGUGGCUUCGAGUCCCGUACGGAACG	≤ 0.5
GUUCCGUUCGCGUAAUGGUAACGCGUCUCACUCCCAAGGAGAAGACUGCGGGUUCGAGUCCCGUACGGAACG	≤ 0.5
GUUCCGUUGGCGUAAUGGUAACGCGUCUGCCUCCUAAGGCGCAGACUGCGGGUUCGAGUCCCGUCCGGAACG	0.565
GUUCCCUUGGCGCAAUGGUAACGAGUGUCCCUCCUUAGGAGAAGACUGCGGGUUCGAGUCCCGUACGGAACG	≤ 0.5
GCUCCGUUGGCGUAAUGGUAACGCGUCUCGCUACUAAGGAGAAGACUGCGGGUUCGAGUCCCGUACGGAACG	≤ 0.5
GUUCCGUUGGCGUAAUGGUAACGCGUUUCCCUCCUAAGGAGAAGACUGCGGGUUCGAGUCCUGUACAGAACG	0.573
GUUCCGUUGGCGUAAUGGUCACGUGUCUCCCUCCUAAGGAGUAGACUGCGGGUUCGAGCCCCGUACGGAACG	0.619
GUUCCGUUGGCGUAAUGGUAUCGCGUCUCCCUCCUAAGGAGAAGACUGCGGGCGCGAGUCCCGUACGGAACG	≤ 0.5
GUUUGGUUGGCGUAAUGGUAACGCGUCUCCCUCCUAAGGAAAAGACUGCGGGUUCGAGUCCCGUACGGAGCG	≤ 0.5
GUUCCGUUGGCGUAAUGGUAAUGCGUCUCCCUCCUAAGGAGAAGACUGCGGGUUCGAGUCCCGUAUGGCACG	0.593
GUUCCGUUGGCGUAAUGGUAACGCGUCUCCCUCCUAAGGGGAAGACUGCGGGUUCGAGUCCCGUAUGGAACG	0.792
GUUCCGUUGGCGUACUAGUAACGCGUCACCCUCCUAAGGAGAAGACUGCGGGUUCGAGUCCCGUACGGAACG	0.675
GUUCCGUUCGCGUAAUGGUGACGCGUCUCCCUCCUUAGGAGAAGACUGCGGGUUCGAGUCCCGUACGGAACG	≤ 0.5
GUUCCGUUGGCGUAAUGGUAACGCGUUUCUCUCGUACGGAGAAGACUGCGGGUUCGAGUCACGUACGGAACG	≤ 0.5
GUUCCGUUGGCGUAAUGGUAACGAGUCUCCCUCCUAAGGAGACGACUGCGGGUUCGAGUCCCGUACGGAACG	0.55
GUUCCGUAGGCGUAAUGGUAACGCGUCUCGCUCCUAAGGAGAAGACUGCGGGUUCGAGACCCGUACGGAACG	≤ 0.5
GUUCCGUUGGCGUAAUGGUAACGCGUAUCCCUCCUAAAGAGAAGACUGCGGGUUCGAGUCCCGUACGGAACG	0.798

Variant	yeast fitness
GUUCCGUUGGCGUAGUGGUAACGGGACUCCCUCCUAAGGAGAAGACUGCGGAUUCGAGUCCCGUACACAACG	0.561
GUUCGGUUGGCGUAAUGGUAACGUGUCUCCCUCCUAAGGAGAAGACUGCGGGUUCCAGUCCCGUACGGAACG	≤ 0.5
GUUCCAUUGGCGUAAUGGUAACGCGUCUCCCUCCUAAGGAGAAGACUGCGGAUUCGAGUCCCGUACGCAACG	0.609
GUUCCGUUGGCGUAAUGGUAACGCGUGUGCCUCCUAAGGAGAAGACUGUGGGUUCGAGUCCCGUACGGAACG	≤ 0.5
GUCCCGUUGGCGUAAUGGUACUGCGUCUCCUUUCUAAGGAGAAGACUGCGGGUUCGAGUCCCGUACGGAACG	≤ 0.5
GUUCCGUUGGCGUAAUGGUAACGCGUCUCCCUCCUAAGUAGAAGACUGCGGGAUUGAGUCCCGUACGGAACG	0.684
GUUCCGUUGGCGUAAUGGUAACGCGUCACCCUCCGAAGGAGAAGACUGCGGGUUCGAGUCCAGUACGGAACG	≤ 0.5
GUUUCAUUGGCGUAUUGGUCACGCCUCUCCCUCCAAAGGAGAAGUCUGCGGGUUCGAGUCCCGUACGGAACG	≤ 0.5
GUUCUGUUGGCGUAAUGGUAACGCGUCUCCCUCCUAAGGAGAAGAUUGCGGGUUCGAGGCCCGUACGGAACG	0.538
GUUCCGUUGGCGUAAUGGUAACGCGUCUCCCUCCUGAGGAGACGACUGCGGGUUCGAGUCCCGUACGGAACG	0.819
GUACCGUUGGCGUAAUGGUAACGCGUCUCCCUCCUAAGGAGAAGACUGCGGGCCCGAGUCCCGUACGGAACG	≤ 0.5
GUUCCGUUGGGGUAAUGGUAACGCGUCUCCCUCCUAAGGAGAAGACAGCGGGUUCGAGUCCCGUACGCAACG	≤ 0.5
GUUCAGUUGGCGUAAUGGUAACGCGUCUCCAUCCUAAGGCGAUGACUGCGGGUUCGAGUCCCGUGGGGAACG	≤ 0.5
GUUCCGUUGGCGUAAUGGUAACGCGUCUCCCUCCUCAGGAGUAGACUGCGGGUUCGAGUCCCGUACGGAACG	0.639
GUUCCGUUGGCGUCAUGGUAACGCGUCUCCCUCCUAAGGAGAUGACUGCGGGUUCGAGUCCCCUACGGAACG	≤ 0.5
GUUCCGUUGGGGUAAUGGAAAGGCGUCUCCCUCCUAAGGAGAAGACUGCGGGUUCGAGUCCCGUACGCAACG	≤ 0.5
GUUCCGAUGGCGUAAUGGUAACGCGUCGCACUCCUAAGGAGAAGACUGCGGAUUCGAGUCCCGUACGGAACG	0.595
GUUCCGUUGGCGUAAUGGUAACGCGUGUCCCUCCUCAGGAGAAGACUCCGGGUUCGAGUCCCGUACGGAACG	≤ 0.5
GUUCCGUUGGCGUAAUGGUAACGCGUGUCCCUCCUAAGGAGAAGACUGCAGGUUCCAGUCCCGUACGGAACG	≤ 0.5
